# Source: PubChem
# Hits are enriched below; roughly 2.5% of the tested compounds scored in any of these assays.
# FGF22 binding = FGF22 (human) thermal shift binding. Q9HCT0. recombinant FGF22 thermal shift, SYPRO orange fluorescence; percent of sucrose octasulfate shift, DMSO zero. activity (Tm shift, normalised), % at 9.99 µM. 1.5% of 340,000 active;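 active means mean Tm shift, scaled 0 neutral to 100 positive control, at about 1.3% or above, every replicate too, limit read from the data; inconclusive means no clear call, values can overlap the other calls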
# SIRT5 block = sirtuin-5 (human) deacylase inhibition | Q9NXA8 | Purified SirT5, succinyl-peptide AMC, trypsin-coupled fluorescence | inhibition, % at 15 µM | 1.1% of 330,000 active; in the data active means inhibition above about 15%; inconclusive means no clear call, values can overlap the other calls
# E-selectin induc = induces E-selectin expression in human endothelial cells. P16581. HUVEC E-selectin immunofluorescence imaging; normalized: neutral wells 0, TNF-alpha wells 100. activation, % at 7.58 µM. 0.37% of 260,000 active. AID 686992;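 active means mean E-selectin-positive cell signal at least 10% of the positive control, reached in at least 60% of replicates, without over 20% cell loss; inconclusive means no rule given, readout overlaps actives, possibly toxicity-flagged; inactive means the rest, including those meeting only one limit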
# Target sequence (P16581 whole entry, looked up): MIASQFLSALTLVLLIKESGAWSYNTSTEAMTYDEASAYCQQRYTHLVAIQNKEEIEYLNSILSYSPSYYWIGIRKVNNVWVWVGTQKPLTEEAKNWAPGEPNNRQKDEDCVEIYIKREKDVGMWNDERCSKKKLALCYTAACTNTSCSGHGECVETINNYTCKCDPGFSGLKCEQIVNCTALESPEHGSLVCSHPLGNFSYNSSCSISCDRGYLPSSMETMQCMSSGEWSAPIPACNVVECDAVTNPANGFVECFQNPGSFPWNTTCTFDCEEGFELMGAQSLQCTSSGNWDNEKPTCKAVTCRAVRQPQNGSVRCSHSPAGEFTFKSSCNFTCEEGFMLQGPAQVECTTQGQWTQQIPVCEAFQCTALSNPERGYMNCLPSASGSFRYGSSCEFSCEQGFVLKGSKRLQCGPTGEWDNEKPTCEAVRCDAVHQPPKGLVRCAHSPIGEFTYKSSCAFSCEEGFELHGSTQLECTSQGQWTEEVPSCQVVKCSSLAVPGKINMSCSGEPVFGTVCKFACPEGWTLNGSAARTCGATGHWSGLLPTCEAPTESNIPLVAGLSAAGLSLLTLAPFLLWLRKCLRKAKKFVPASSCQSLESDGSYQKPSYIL
#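 Material: HUVEC primary endothelial cells; Amount: 3,000 cells per well; Dosing: single concentration; Medium: EGM-2 growth medium on 0.1% gelatin-coated wells; Read-out basis: percent E-selectin-positive cells; Signal: immunofluorescence imaging; Control set: TNF-alpha, DMSO.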
# S100A4 MyoIIA = inhibitors of human S100A4 binding to myosin IIA peptide. 0.14% of 360,000 active. inhibition, % at 10.7 µM. S100A4/TAMRA-MyoIIA peptide fluorescence polarization. P26447. AID 652163;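 active means mean inhibition of at least 70% across replicates, with every replicate also reaching that level; inconclusive means mean inhibition reaches 70% but some replicates fall short; inactive means mean inhibition below 70%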
# Target sequence (P26447 whole entry, looked up): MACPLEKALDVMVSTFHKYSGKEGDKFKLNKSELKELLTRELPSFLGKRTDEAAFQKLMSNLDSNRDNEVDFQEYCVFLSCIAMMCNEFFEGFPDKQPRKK
#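 Test system: S100A4 monomer protein. Medium: HEPES buffer with Ca2+, pH 7.2. Reagent: fluorescent myosin IIA peptide, 5 nM. Compound dosing: single-point compound testing. Timing: 5 min between mix addition and reading. Benchmarks: DMSO neutral and TFP positive wells.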
# miR122 inh = blocks miR-122 activity in Huh7 sensor cells. Huh7 miR-122 Renilla luciferase sensor, 48 h; neutral wells = 0, positive control = 100. activation (reporter increase), % at 12.5 µM. 0.3% of 340,000 active. AID 602342;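 active means mean replicate activation score at least 90 and every replicate individually at or above 90; inconclusive means only one of the two criteria met; inactive means neither criterion met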;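 further: higher luciferase means less miR-122 activity so hits act as miR-122 inhibitors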
# Active calls of the source: *; ? = inconclusive; nt = no result shown; [ ] = dose if it differs, or a comment.
SMILES,FGF22 binding,SIRT5 block,E-selectin induc,S100A4 MyoIIA,miR122 inh
O=C(Nc1ccnn1C1CCN(Cc2ccc(Cl)cc2)CC1)C1CCCC1,-0.4,-2.6,-0.3,2.5,nt
CC(C)Oc1ccc(S(=O)(=O)N2CCCCC2)cc1NC(=O)C1CCCC1,0.1,0.7,nt,-2.9,nt
Cc1cc(C)c(OCC(=O)NCC(C)(C)N2CCOCC2)c(C)c1,0.4,30.1*,-0.3,33.6,0.9
CC(=O)Nc1ccc(C(=O)Nc2nc(-c3cccnc3)cs2)cc1,43.3*,-4.7,0.0,-1.1,0.9
C[C@H]1CN([C@@H](C)CO)S(=O)(=O)c2ccc(-c3cccc(F)c3)cc2O[C@@H]1CN(C)S(=O)(=O)c1ccc(F)cc1,0.0,18.2*,-0.1,-11.9,6.4[16.7 µM]
COc1ccc(NC(=O)N(C)C[C@H]2Oc3ccc(NC(=O)NC(C)C)cc3CC(=O)N([C@@H](C)CO)C[C@H]2C)cc1,0.2,1.7,0.0,12.6,5.2[16.7 µM]
C[C@@H]1CN([C@H](C)CO)C(=O)c2cc(NS(=O)(=O)c3ccc(F)cc3)ccc2O[C@H]1CN(C)Cc1ccc(-c2ccccc2)cc1,-0.9,10.6,0.1,-1.1,-4.8[16.7 µM]
O=S(=O)(c1ccc2ccccc2c1)N1CCOCC1,0.9,99.4*,-0.2,2.4,23.2
C[C@@H]1CN([C@H](C)CO)C(=O)c2cccc(NS(C)(=O)=O)c2O[C@@H]1CN(C)CC1CC1,-0.3,4.1,-4.4,125.8*,33.4[16.7 µM]
C[C@H](CO)N1C[C@H](C)[C@@H](CN(C)C(=O)Nc2ccc3c(c2)OCO3)OCCCC[C@H](C)Oc2ccc(NC(=O)Nc3ccc(C(F)(F)F)cc3)cc2C1=O,-0.1,2.4,3.8,-5.8,-5.5[16.7 µM]
COc1ccc(CCNC(=O)c2cc(S(=O)(=O)N3CCCCC3)ccc2Cl)cc1,-0.1,-1.7,nt,3.8,3.4
CC=Cc1ccc2n(c1=O)C[C@H]1[C@H](CO)[C@@H](C(=O)NC3CCC3)N(C(=O)C3CCC3)[C@@H]21 (mixture of isomers),-0.3,-6.5,0.0,-3.1,3.8[16.7 µM]
CC(C)NC[C@H]1[C@@H](c2ccc(C3=CCCCC3)cc2)[C@@H](CO)N1C(=O)NC(C)C,-0.1,-3.7,0.2,-8.4,0.0[16.7 µM]
CCCN(C)C[C@H]1Oc2cc(C3=CCCC3)ccc2S(=O)(=O)N([C@H](C)CO)C[C@H]1C,nt,nt,-0.3,nt,7.8[16.7 µM]
COc1ccc2c3c([nH]c2c1)[C@H](CO)N(C(=O)C1CCC1)CC31CN(C)C1,0.0,10.0,-0.3,-3.1,nt
O=C(NC[C@H]1N[C@H](CO)[C@@H]1c1ccc(-c2cncnc2)cc1)C1CCCC1,nt,-0.6,-0.1,-6.4,nt
C[C@@H]1CN([C@H](C)CO)S(=O)(=O)c2ccc(-c3ccc(C(=O)N(C)C)cc3)cc2O[C@@H]1CN(C)C(=O)C1CC1,nt,nt,0.5,nt,-3.6[16.7 µM]
O=C(C1CC1)N1CCCCN2[C@H](C1)[C@@H](c1ccc(C#CC3CC3)cc1)[C@@H]2CO,-0.4,3.5,nt,8.1,19.4[16.7 µM]
O=C(COc1ccccc1)N/N=C/c1sc(=O)n(Cc2cccc(C(=O)O)c2)c1Cl,-0.2,15.8*,-0.1,-0.9,nt
CN1CCN(C2CN(Cc3cn(Cc4cccc(Cl)c4)nn3)S(=O)(=O)C2)CC1 (stereo not given),-0.2,-3.9,-0.2,2.4,nt
Cc1nc2cc(NC(=O)C3COc4ccccc4O3)ccc2s1 (stereo not given),43.5*,-2.4,-0.1,-0.8,-4.5
COC(=O)c1ccc(/C=C2/SC(=S)N(CCC(=O)NCCCN3CCOCC3)C2=O)cc1,-0.3,23.2*,nt,24.1,-4.5
Cc1cccc(C)c1NC(=O)CN(C)C(=O)c1ccccc1SCC(=O)N1CCCC1,-0.1,16.5*,nt,-4.5,nt
CCCn1c(C)cc(C(=O)COc2ccc(-c3nnco3)cc2)c1C,43.2*,-4.1,-1.4,1.3,-0.6
Cc1ncc(CN2CCC(CO)(Cc3ccccc3)CC2)s1,-0.3,17.7*,-0.8,3.7,nt
SMILES,FGF22 binding,SIRT5 block,E-selectin induc,S100A4 MyoIIA,miR122 inh
C[C@@H]1CCCCO[C@H](CN(C)Cc2ccncc2)[C@@H](C)CN([C@@H](C)CO)C(=O)c2cc(NC(=O)Nc3cccc4ccccc34)ccc2O1,-0.4,1.8,0.2,-4.4,0.6[16.7 µM]
O=C(CNC(=O)c1ccc(Cl)cc1Cl)NCCCn1ccnc1,nt,nt,nt,nt,0.0
C/C=C/c1ccc2c(c1)O[C@H](CN(C)C(=O)Nc1cc(F)ccc1F)[C@H](C)CN([C@@H](C)CO)S2(=O)=O,1.2,5.7,0.2,0.4,20.0[16.7 µM]
CN1C(=O)c2cc(NC(=O)C3CCCC3)ccc2OC[C@@H]2O[C@H](CC(=O)NCC(F)(F)F)CC[C@@H]21,-0.1,0.8,0.1,-2.2,50.0[16.7 µM]
COc1ccc(S(=O)(=O)Nc2ccc3c(c2)CC(=O)N([C@H](C)CO)C[C@@H](C)[C@@H](CN(C)C(=O)NC2CCCCC2)O3)cc1,-0.1,4.4,55.2*,-2.7,2.9[16.7 µM]
C[C@@H](O)C#Cc1ccc2c(c1)O[C@H](CN(C)Cc1ccccc1)[C@@H](C)CN([C@@H](C)CO)S2(=O)=O,-0.2,3.2,-0.1,-9.6,61.0[16.7 µM]
CN(C)S(=O)(=O)c1ccc2c(c1)nc(CCC(=O)NCC1CCCCC1)n2C,nt,nt,nt,nt,164.0*
O=C(CSCc1nc2c(nnn2Cc2ccc(F)cc2)c(=O)[nH]1)Nc1c(Cl)cc(Cl)cc1Cl,43.3*,-0.1,0.7,-0.9,nt
CN(C)S(=O)(=O)c1cccc(C(=O)OCC(=O)Nc2sccc2C(N)=O)c1,nt,nt,nt,nt,1.2
C[C@@H]1CN([C@@H](C)CO)S(=O)(=O)c2ccc(/C=C/c3ccccc3)cc2O[C@@H]1CN(C)C(=O)NC1CCCCC1,0.0,27.8*,nt,-13.2,-40.9[16.7 µM]
Cc1ccc(C(=O)c2coc3ccc(O)c(Cl)c23)cc1,nt,nt,nt,nt,6.2
CCS(=O)(=O)N1CCC2(CC1)CN(Cc1ccccc1OC)[C@@H](CO)c1c2c2ccc(OC)cc2n1C,-0.4,2.4,-0.9,9.8,nt
Fc1cccc(C2NN=C(c3ccccc3)S2)c1 (stereo not given),43.7*,1.4,nt,3.2,5.1
CCC(=O)N1CC2(C1)CN(C(=O)Nc1ccc(F)cc1)[C@H](CO)c1c2c2ccc(OC)cc2n1C,-0.2,nt,0.1,nt,nt
C[C@H](CO)N1C[C@H](C)[C@H](CN(C)S(=O)(=O)c2ccc(F)cc2)Oc2c(NS(=O)(=O)c3ccc(Cl)cc3)cccc2C1=O,0.5,nt,0.2,nt,19.2[16.7 µM]
O=[N+]([O-])c1ccc(NN=C(C2CC2)C2CC2)c([N+](=O)[O-])c1,0.3,nt,1.3,1.8,-1.9
CN(C)S(=O)(=O)c1ccc2c(c1)nc(CCC(=O)NCc1ccc(Cl)cc1)n2C,0.2,nt,nt,-5.3,11.4
N#C/C(=C(/O)COC(=O)c1cccnc1Cl)c1nc2ccccc2[nH]1,43.6*,-3.7,8.2,1.6,2.6
CCS(=O)(=O)NCC[C@@H]1CC[C@@H](NC(=O)Nc2ccccc2)[C@H](CO)O1,-0.2,2.8,-0.4,10.7,nt
CCSC1=NCCN1S(=O)(=O)c1ccc2ccccc2c1,43.6*,-4.2,nt,1.6,nt
